The subject of data set [1] is HaCaT. Description: Antiproliferative activity against human HaCaT cells after 24 hrs by BrdU incorporation assay. It is filed as functional, cell-based. In a few lines: (§1)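 HaCaT human keratinocytes were grown in high-glucose DMEM with 10% FBS and 2 mM L-glutamine at 37 °C and 5% CO2 to 80% confluency. Cells were treated 24 h with compound at 1, 10 or 50 µM (final DMSO ≤0.1%). Proliferation was read by BrdU incorporation as % of DMSO control; three experiments.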

For data set [2], the system named is Rattus norvegicus. Description: Antihyperalgesic activity in Sprague-Dawley rat model of carrageenan-induced inflammatory pain assessed as paw pressure threshold at 20 mg/kg, po administered 2 hrs post carrageenan challenge measured after 120 mins by paw pressure test (reference value: 34.5 +/- 4.4 g).
Data set [3] relates to Rattus norvegicus. Put plainly: Antihyperalgesic effect in Sprague-Dawley rat model of monosodium iodoacetate-induced osteoarthritis assessed as withdrawal threshold at 20 mg/kg, ip administered 14 days post MIA challenge measured after 90 mins by paw pressure test (reference value: 37.8 +/- 3.1 g). It is filed as functional. In short, it runs like this: (§2)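 Male Sprague–Dawley rats (200–250 g). MIA (2 mg/25 µL) was injected into the left tibiotarsal joint on day 0 under 2% isoflurane; controls received 25 µL saline. On day 14 compound or vehicle was given at time 0. Paw pressure threshold (g) was read with an analgesimeter using a blunt conical probe on the dorsal paw at 30, 60, 90 and 120 min. Mean ± s.e.m., 6 rats.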

Data set [4] concerns Rattus norvegicus. Description: Antihyperalgesic activity in Sprague-Dawley rat model of carrageenan-induced inflammatory pain assessed as paw pressure threshold at 20 mg/kg, po administered 2 hrs post carrageenan challenge measured after 60 mins by paw pressure test (reference value: 35.4 +/- 3.6 g).
Data set [5] concerns Rattus norvegicus. Description: Antihyperalgesic activity in Sprague-Dawley rat model of carrageenan-induced inflammatory pain assessed as paw pressure threshold at 20 mg/kg, po administered 2 hrs post carrageenan challenge measured after 90 mins by paw pressure test (reference value: 37.2 +/- 3.4 g).
Data set [6] deals with Mus musculus. Description: Antinociceptive activity in CD1 albino mouse model of acetic acid-induced visceral pain assessed as number of writhes at 10 mg/kg, po pretreated for 60 mins before acetic acid challenge measured after 5 mins (reference value: 32.5 +/- 2.4). It is filed as functional.
In data set [7] the test system is Rattus norvegicus. Description: Antihyperalgesic effect in Sprague-Dawley rat model of monosodium iodoacetate-induced osteoarthritis assessed as withdrawal threshold at 20 mg/kg, ip administered 14 days post MIA challenge measured after 120 mins by paw pressure test (reference value: 39.2 +/- 4 g). It is filed as functional. In a few lines: as §2
The test system of data set [8] is Rattus norvegicus. Put plainly: Antiinflammatory activity in Sprague-Dawley rat model of carrageenan-induced paw edema assessed as paw volume at 20 mg/kg, po administered 2 hrs post carrageenan challenge measured after 30 mins by plethysmometry (reference value: 34.1 +/- 2.3 ml). It is filed as functional. (In general: The carrageenan paw model is a standard test of acute inflammation.)

Data set [9] relates to HaCaT. Put plainly: Antiproliferative activity against human HaCaT cells at 10 uM after 24 hrs by BrdU incorporation assay. It is filed as functional, cell-based. In a few lines: as §1
Data set [10] concerns Rattus norvegicus. Put plainly: Antiinflammatory activity in Sprague-Dawley rat model of carrageenan-induced paw edema assessed as volume of paw edema at 10 mg/kg, po administered 2 hrs post carrageenan challenge measured after 60 mins by plethysmometry (reference value: 2.73 +/- 0.07 ml). It is filed as functional.
Data set [11] has as its system Rattus norvegicus. Put plainly: Antihyperalgesic activity in Sprague-Dawley rat model of carrageenan-induced inflammatory pain assessed as paw pressure threshold at 3 mg/kg, po administered 2 hrs post carrageenan challenge measured after 30 mins by paw pressure test (reference value: 34.1 +/- 2.3 g).
The test system of data set [12] is Mus musculus. Description: Antinociceptive activity in po dosed CD1 albino mouse model of acetic acid-induced visceral pain assessed as number of writhes pretreated for 30 to 60 mins before acetic acid challenge measured after 5 mins. It is filed as functional, organism-based.
For data set [13], the system named is Mus musculus. Put plainly: Antinociceptive activity in CD1 albino mouse model of acetic acid-induced visceral pain assessed as number of writhes at 3 mg/kg, po pretreated for 60 mins before acetic acid challenge measured after 5 mins (reference value: 32.5 +/- 2.4). It is filed as functional.
Data set [14] concerns the target T1, Prostaglandin G/H synthase 2 (Mus musculus, UniProt Q05769).
T1 sequence (Q05769 whole entry): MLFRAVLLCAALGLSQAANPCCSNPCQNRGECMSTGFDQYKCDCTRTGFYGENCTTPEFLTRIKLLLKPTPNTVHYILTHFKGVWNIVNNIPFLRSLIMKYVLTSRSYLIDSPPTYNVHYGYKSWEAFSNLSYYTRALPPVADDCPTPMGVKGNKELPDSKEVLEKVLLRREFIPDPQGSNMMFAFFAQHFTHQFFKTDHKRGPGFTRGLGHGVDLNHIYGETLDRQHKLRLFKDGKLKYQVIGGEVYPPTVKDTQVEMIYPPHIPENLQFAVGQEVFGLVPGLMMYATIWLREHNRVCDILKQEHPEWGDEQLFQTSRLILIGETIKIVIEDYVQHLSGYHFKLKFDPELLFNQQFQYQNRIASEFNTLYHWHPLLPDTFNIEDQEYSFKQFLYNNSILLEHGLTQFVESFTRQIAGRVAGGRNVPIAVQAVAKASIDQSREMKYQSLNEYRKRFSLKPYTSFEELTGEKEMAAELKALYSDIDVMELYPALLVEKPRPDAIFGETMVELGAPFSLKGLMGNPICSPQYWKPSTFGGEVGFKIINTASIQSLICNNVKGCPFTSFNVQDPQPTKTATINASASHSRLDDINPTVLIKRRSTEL
Put plainly: Inhibition of COX-2 in mouse J774 cells assessed as reduction in LPS-induced PGE2 level incubated for 24 hrs by radio immunoassay. It is filed as cell-based. In short, it runs like this:
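Murine J774 macrophages were stimulated for 24 h with E. coli LPS (10 µg/mL) to induce COX-2, with or without compound (0.001–10 µM). Supernatant PGE2 was measured by RIA as % inhibition of production versus control; triplicate wells, mean of three experiments, IC50 from a sigmoidal variable-slope fit.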

Data set [15] deals with Rattus norvegicus. Description: Antiinflammatory activity in Sprague-Dawley rat model of carrageenan-induced […] at 10 mg/kg, po administered 2 hrs post carrageenan challenge measured after 120 mins by […] (reference value: 34.5 +/- 4.4 ml). It is filed as functional.
Data set [16] deals with Mus musculus. Description: Antinociceptive activity in CD1 albino mouse model of acetic acid-induced visceral pain assessed as number of writhes at 20 mg/kg, po pretreated for 60 mins before acetic acid challenge measured after 5 mins (reference value: 32.5 +/- 2.4). It is filed as functional.
Data set [17] deals with Rattus norvegicus. Description: Antiinflammatory activity in Sprague-Dawley rat model of carrageenan-induced […] at 10 mg/kg, po administered 2 hrs post carrageenan challenge measured after 60 mins by […] (reference value: 35.4 +/- 3.6 ml). It is filed as functional.
Data set [18] relates to HaCaT. Description: Cytotoxicity against human HaCaT cells at 1 to 50 uM after 24 hrs by LDH release assay. It is filed as cell-based. In a few lines:
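HaCaT cells were grown in high-glucose DMEM with 10% FBS to 80% confluency. They were exposed 24 h to compound at 1–50 µM (final DMSO ≤0.1%). LDH release was expressed as a percentage of Triton X-100 lysis (100%); mean of three experiments.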
On the technique in general: LDH in the medium is a marker of cell lysis.

Calls of active or inactive are those of the source.

Broadly, the IC50 is the concentration that gives 50% inhibition.

Regarding `Cc1c(CCOCCCF)cc(-c2ccc(S(C)(=O)=O)cc2)n1-c1ccc(F)cc1`, the Activity result was “Dose-dependent effect” in [1]; 35.5 g in data set [2]; 43.8 g in data set [3]; 56.3 g in [4]; 44.9 g in data set [5]; 17.7 in data set [6]. Moreover, the Activity in data set [7] is 37.1 g; in [8], 53.9 g; in [10] it was 2.15 mL; in data set [11], 45.2 g; in data set [12] it was “Dose-dependent effect”; in data set [13] it was 24.6. Further, the Activity in [15] was 38.1 g; in data set [16] it was 16.9; in [17], 53.5 g; in data set [18], “Non-toxic”. In data set [9], the result was Active. Further, the IC50 in data set [14] came out at 7 nM.

For the origin of these results see ChEMBL document CHEMBL3758101, “Synthesis and biological evaluation of fluorinated 1,5-diarylpyrrole-3-alkoxyethyl ether derivatives as selective COX-2 inhibitors endowed with anti-inflammatory activity” (Eur J Med Chem, 2016).
